{
  "source": "ChEMBL document CHEMBL1127797",
  "about": "“Synthesis of oxadiazolidinedione derivatives as quisqualic acid analogues and their evaluation at a quisqualate-sensitized site in the rat hippocampus” (J Med Chem, 1994)",
  "details_in_all_cases": "pyramidal neuron",
  "key": {"[1]": {"test": "sensitization of CA1 pyramidal neurons to depolarizations by L-AP6 after reversal with L-alpha-AA", "assay_type": "functional, cell-based, Rattus norvegicus", "in_short": "(§1)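 Male Sprague-Dawley rat (25-60 day) hippocampal slices were perfused at 34 °C. Schaffer collaterals were stimulated with field potential recording in CA1 stratum radiatum. L-AP6 concentration-response curves were run before and after exposure to test compound substituted for quisqualic acid, then after 10 min 2 mM L-α-AA. IC50 for 50% peak-amplitude inhibition was interpolated.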"}, "[2]": {"test": "ability to directly depolarize CA1 pyramidal neurons of rat hyppocampal slices after exposure to quisqualic acid", "assay_type": "functional, cell-based", "in_short": "(§2)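 Transverse hippocampal slices from 25-60 day old male Sprague-Dawley rats, preincubated 20-30 min in high Mg2+/low Ca2+ medium. Submerged at 34 °C under 95% O2/5% CO2. Schaffer collaterals stimulated; field potential peak amplitude recorded in CA1 stratum radiatum. Concentration-response curves run before, after 5 min 20 μM quisqualic acid, and after 10 min 2 mM L-α-AA reversal. IC50 interpolated; mean of four experiments.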"}, "[3]": {"test": "ability to directly depolarize CA1 pyramidal neurons of rat hyppocampal slices after reversal with L-alpha-AA", "assay_type": "functional, cell-based", "in_short": "as §2"}, "[4]": {"test": "sensitization of CA1 pyramidal neurons to depolarizations by L-AP6 after exposure to quisqualic acid", "assay_type": "functional, cell-based, Rattus norvegicus", "in_short": "as §1"}, "[5]": {"test": "sensitization of CA1 pyramidal neurons to depolarizations by L-AP6 before exposure to quisqualic acid", "assay_type": "functional, cell-based, Rattus norvegicus", "in_short": "as §1"}, "[6]": {"test": "ability to directly depolarize CA1 pyramidal neurons of rat hyppocampal slices before exposure to quisqualic acid", "assay_type": "functional, cell-based", "in_short": "as §2"}, "[7]": {"test": "Ability to directly depolarize CA1 pyramidal neurons of rat hyppocampal slices after exposure to quisqualic acid", "assay_type": "functional, cell-based", "in_short": "(§3)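 Transverse hippocampal slices (500 μM as printed) from 25-60 day old male Sprague-Dawley rats, preincubated 20-30 min in high Mg2+/low Ca2+ medium, held at 28 °C. Submerged in microperfusion chamber at 34 °C, 95% O2/5% CO2. Schaffer collateral stimulation, stratum radiatum recording of peak field potential amplitude. IC50 (50% inhibition) interpolated from concentration-response data, mean of four experiments; measured before and after 5 min 20 μM quisqualic acid, then after 10 min 2 mM L-α-AA reversal.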"}, "[8]": {"test": "Ability to directly depolarize CA1 pyramidal neurons of rat hyppocampal slices before exposure to quisqualic acid", "assay_type": "functional, cell-based", "in_short": "as §3"}, "[9]": {"test": "Sensitization of CA1 pyramidal neurons to depolarizations by L-AP6 before exposure to quisqualic acid", "assay_type": "functional, cell-based, Rattus norvegicus", "in_short": "(§4)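 Rat (male Sprague-Dawley, 25-60 days) hippocampal slices, submerged, 34 °C, 95% O2/5% CO2; Schaffer collateral stimulation with stratum radiatum CA1 field potential recording. L-AP6 IC50 for 50% inhibition of peak amplitude interpolated from concentration-response curves, mean of four experiments; determined before and after slice exposure to sensitizing agent in place of quisqualic acid, then after 2 mM L-α-AA reversal.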"}, "[10]": {"test": "Sensitization of CA1 pyramidal neurons to depolarizations by L-AP6 after exposure to quisqualic acid", "assay_type": "functional, cell-based, Rattus norvegicus"}, "[11]": {"test": "sensitization of CA1 pyramidal neurons by 2 to depolarizations by L-AP4, L-AP5 and L-AP6 before exposure to quisqualic acid", "assay_type": "functional, cell-based, Rattus norvegicus", "in_short": "(§5)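 Rat hippocampal slices were submerged at 34 °C under 95% O2/5% CO2. Stimulating and recording electrodes sat in CA1 stratum radiatum to record extracellular synaptic field potentials. IC50 of L-AP4, L-AP5 and L-AP6 was measured three times: before, after 20 min exposure to 20 mM test compound in place of quisqualic acid, and after 20 min 2 mM L-α-AA.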"}, "[12]": {"test": "sensitization of CA1 pyramidal neurons by 2 to depolarizations by L-AP4,L-AP5 and L-AP6 after exposure to quisqualic acid", "assay_type": "functional, cell-based, Rattus norvegicus", "in_short": "as §5"}, "[13]": {"test": "sensitization of CA1 pyramidal neurons by 2 to depolarizations by L-AP4, L-AP5 and L-AP6 after reversal with L-alpha-AA", "assay_type": "functional, cell-based, Rattus norvegicus", "in_short": "as §5"}, "[14]": {"test": "Ability to directly depolarize CA1 pyramidal neurons of rat hyppocampal slices after reversal with L-alpha-AA", "assay_type": "functional, cell-based", "in_short": "as §3"}, "[15]": {"test": "Sensitization of CA1 pyramidal neurons to depolarizations by L-AP6 after reversal with L-alpha-AA", "assay_type": "functional, cell-based, Rattus norvegicus", "in_short": "as §4"}},
  "data": [
    {"smiles": "N[C@@H](Cn1oc(=O)[nH]c1=O)C(=O)O", "note": "[QUISQUALATE]", "values": [
      {"measurement": "IC50", "setting": "[1]", "result": 1.9, "unit": "mM"},
      {"measurement": "IC50", "setting": "[2]", "result": 4, "unit": "µM"},
      {"measurement": "IC50", "setting": "[3]", "result": 26, "unit": "µM"},
      {"measurement": "IC50", "setting": "[4]", "result": 40, "unit": "µM"},
      {"measurement": "IC50", "setting": "[5]", "result": "> 10", "unit": "mM"},
      {"measurement": "IC50", "setting": "[6]", "result": 7, "unit": "µM"}
    ]},
    {"smiles": "O=C(O)[C@@H]1C[C@H](n2oc(=O)[nH]c2=O)CN1", "values": [
      {"measurement": "IC50", "setting": "[7]", "result": 14, "unit": "µM"},
      {"measurement": "IC50", "setting": "[8]", "result": 0.015, "unit": "mM"},
      {"measurement": "IC50", "setting": "[9]", "result": "> 10", "unit": "mM"},
      {"measurement": "IC50", "setting": "[10]", "result": "> 10", "unit": "mM"}
    ]},
    {"smiles": "N[C@@H](CCn1oc(=O)[nH]c1=O)C(=O)O", "values": [
      {"measurement": "IC50", "setting": "[1]", "result": 12, "unit": "mM"},
      {"measurement": "IC50", "setting": "[2]", "result": 5.5, "unit": "µM"},
      {"measurement": "IC50", "setting": "[3]", "result": 20, "unit": "µM"},
      {"measurement": "IC50", "setting": "[4]", "result": 170, "unit": "µM"},
      {"measurement": "IC50", "setting": "[5]", "result": 11, "unit": "mM"},
      {"measurement": "IC50", "setting": "[6]", "result": 9.8, "unit": "µM"}
    ]},
    {"smiles": "NC(CCCP(=O)(O)O)C(=O)O", "note": "(centres undefined)", "values": [
      {"measurement": "IC50", "setting": "[11]", "result": 2.3, "unit": "mM"},
      {"measurement": "IC50", "setting": "[12]", "result": 310, "unit": "µM"},
      {"measurement": "IC50", "setting": "[13]", "result": 2.2, "unit": "mM"}
    ]},
    {"smiles": "O=C(O)CCn1oc(=O)[nH]c1=O", "values": [
      {"measurement": "IC50", "setting": "[7]", "result": "> 10000", "unit": "µM"},
      {"measurement": "IC50", "setting": "[8]", "result": "> 10", "unit": "mM"},
      {"measurement": "IC50", "setting": "[9]", "result": "> 10", "unit": "mM"},
      {"measurement": "IC50", "setting": "[10]", "result": "> 10", "unit": "mM"}
    ]},
    {"smiles": "NCCn1oc(=O)[nH]c1=O", "values": [
      {"measurement": "IC50", "setting": "[7]", "result": 3800, "unit": "µM"},
      {"measurement": "IC50", "setting": "[8]", "result": 5.4, "unit": "mM"},
      {"measurement": "IC50", "setting": "[9]", "result": "> 10", "unit": "mM"},
      {"measurement": "IC50", "setting": "[10]", "result": "> 10", "unit": "mM"}
    ]},
    {"smiles": "O=C(O)[C@@H]1C[C@@H](n2oc(=O)[nH]c2=O)CN1", "values": [
      {"measurement": "IC50", "setting": "[14]", "result": 1.1, "unit": "mM"},
      {"measurement": "IC50", "setting": "[7]", "result": 530, "unit": "µM"},
      {"measurement": "IC50", "setting": "[8]", "result": 1, "unit": "mM"},
      {"measurement": "IC50", "setting": "[9]", "result": "> 10", "unit": "mM"},
      {"measurement": "IC50", "setting": "[15]", "result": "> 10", "unit": "mM"},
      {"measurement": "IC50", "setting": "[10]", "result": 0.78, "unit": "mM"}
    ]},
    {"smiles": "N[C@@H](CCP(=O)(O)O)C(=O)O", "values": [
      {"measurement": "IC50", "setting": "[11]", "result": 1.5, "unit": "mM"},
      {"measurement": "IC50", "setting": "[12]", "result": 260, "unit": "µM"},
      {"measurement": "IC50", "setting": "[13]", "result": 1.7, "unit": "mM"}
    ]},
    {"smiles": "NC(CCCCP(=O)(O)O)C(=O)O", "note": "(centres undefined)", "values": [
      {"measurement": "IC50", "setting": "[11]", "result": 11, "unit": "mM"},
      {"measurement": "IC50", "setting": "[4]", "result": 170, "unit": "µM"},
      {"measurement": "IC50", "setting": "[13]", "result": 12, "unit": "mM"}
    ]}
  ]
}
